Hits are enriched below; roughly 3.5% of the tested compounds scored in any of these assays.
MrgX1 allo act: human MrgX1 positive allosteric modulation, primary screen. 0.63% of 310,000 active. Q96LB2. MrgX1-HEK293, Fluo-4 calcium flux, FDSS; active compounds read high. B-score at 10 µM;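 active = plate-corrected calcium response at least 3 library SD above typical, normal starting fluorescence, not activating the receptor alone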;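 also: compound read alongside a low EC10 to EC30 dose of BAM8-22 agonist; peak minus trough fluorescence over baseline measured at the second addition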
Target sequence (Q96LB2 whole entry, looked up): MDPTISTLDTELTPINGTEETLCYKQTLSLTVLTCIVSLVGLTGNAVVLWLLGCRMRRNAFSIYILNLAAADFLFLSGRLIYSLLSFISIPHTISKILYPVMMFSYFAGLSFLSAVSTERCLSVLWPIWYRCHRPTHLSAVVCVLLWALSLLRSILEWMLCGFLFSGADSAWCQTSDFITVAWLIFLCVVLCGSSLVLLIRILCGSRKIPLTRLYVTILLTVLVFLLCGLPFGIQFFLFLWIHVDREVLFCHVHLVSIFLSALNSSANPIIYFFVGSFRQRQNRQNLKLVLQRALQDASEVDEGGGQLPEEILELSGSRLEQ
RGS4 inh: human RGS4 inhibition; P49798; HEK293 M3R/RGS4 inducible, Fluo-4 calcium flux; active compounds read high; triggered by carbachol at its EC20; B-score at 10 µM; 0.45% of 310,000 active; AID 463165;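 active = B-score, a plate-corrected calcium signal, over three deviations above library mean, with baseline fluorescence within five deviations of library mean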;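 also: RGS4 expression induced by doxycycline in cells with stable M3 receptor; B-score is computed from the integrated fluorescence ratio over baseline after carbachol; higher B-score means a larger calcium signal and so more RGS4 inhibition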
Target sequence (P49798 whole entry, looked up): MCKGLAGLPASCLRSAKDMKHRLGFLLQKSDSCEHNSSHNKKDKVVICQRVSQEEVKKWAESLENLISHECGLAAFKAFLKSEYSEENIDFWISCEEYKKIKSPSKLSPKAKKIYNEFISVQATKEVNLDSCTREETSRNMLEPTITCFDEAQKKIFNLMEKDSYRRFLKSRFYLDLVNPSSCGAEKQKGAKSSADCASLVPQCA
RGS4 pot: RGS4 potentiation or activation | HEK293 M3R/inducible RGS4, carbachol calcium flux Fluo4; active compounds read low | B-score at 10 µM | AID 463111 | 0.92% of 310,000 active;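 active = B-score of the integrated calcium signal more than 4 SD below the library mean, with starting fluorescence not abnormally high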;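 also: negative B-score means reduced calcium response which marks RGS4 activation or potentiation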
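Test system: HEK293 cells with stable M3R and inducible RGS4; also added: carbachol at ECmax as muscarinic agonist stimulus; schedule: dye loading 30 min 37 °C, buffer rest 30 min RT; technique: kinetic calcium fluorescence imaging with Fluo4-AM dye, 2 µM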
MrgX1 antag: blocks BAM8-22 activation of human MrgX1 receptor; Q96LB2; MRGX1-HEK293 calcium flux, Fluo-4, BAM8-22 antagonism; active compounds read low; B-score at 10 µM; 1.3% of 310,000 active;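 active = calcium-response B-score plate-corrected more than 3 library SD below zero, starting fluorescence within 5 deviations, no agonist response on first addition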;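 also: peak minus trough fluorescence over baseline after final BAM8-22 challenge near maximal dose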
MrgX1 ag: human MrgX1 receptor agonism, primary screen; 0.44% of 310,000 active; Q96LB2; MrgX1-HEK293 cells, Fluo-4 calcium fluorescence, agonist mode; active compounds read high; B-score at 10 µM; AID 588627;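 active = calcium response B-score plate-corrected fluorescence ratio at least 3 library SD, with starting fluorescence B-score inside 5 SD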
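Material: MrgX1-expressing HEK293 cells; input: 15,000 cells per well; doses: test compound given as first of three sequential additions; schedule: overnight plating before 1 h dye loading; technique: Fluo-4 NW calcium-flux fluorescence, kinetic read; evaluation: baseline-normalised fluorescence change ratio, B-scored; control set: plate-wise positive and negative controls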
MrgX1 ag confirm: human MrgX1 agonism, re-confirmation screen; shares compounds with MrgX1 ag; MrgX1-HEK293, Fluo-4 calcium fluorescence, FDSS; activation, % at 10 µM; 78% of 600 active; AID 602412;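 active = calcium signal rise, corrected for plate position, at least 3 library SD high, with starting brightness within 5 such deviations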
HEK293 Ca flux: activity in parental HEK293 cells lacking MrgX1. shares compounds with MrgX1 antag. Fluo-4 calcium fluorescence, FDSS. fluorescence ratio F(max-min)/F0 at 10 µM. 2% of 4,000 active;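 active = duplicate-averaged calcium fluorescence ratio at least three times the standard deviation of buffer wells, a nonspecific response in parental cells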
HEK293 Ca counter: MrgX1 allosteric activator counter-screen hit in parental HEK293 cells; parental HEK293 calcium flux, Fluo-4 fluorescence ratio; active compounds read high; 0.4% of 4,000 active; shares compounds with MrgX1 antag; fluorescence ratio F(max-min)/F0 at 10 µM;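 active = calcium fluorescence ratio, averaged over duplicates, at least 3 SD of the buffer-well ratio, meaning a nonspecific response in receptor-free cells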;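 also: untransfected parental HEK293 lacking MrgX1 used as counterscreen for MrgX1 allosteric activators; fluorescence change taken during the second addition on a kinetic imager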
HEK293 Ca cntr2: activity in parental HEK293 cells lacking MrgX1 receptor. shares compounds with MrgX1 antag. Fluo-4 calcium fluorescence (FDSS); active compounds read high. fluorescence ratio F(max-min)/F0 at 10 µM. 8.7% of 4,000 active. AID 624115;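 active = calcium fluorescence ratio at least three times the spread of buffer wells, meaning a non-specific response in parental cells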
Hits are given with their value; 0 = inactive; - = no result shown.

SMILES	MrgX1 allo act	RGS4 inh	RGS4 pot	MrgX1 antag	MrgX1 ag	MrgX1 ag confirm	HEK293 Ca flux	HEK293 Ca counter	HEK293 Ca cntr2
CC12COC3(C(N)=O)CC1CCC32C (stereo not given)	0	0	0	0	0	-	-	-	-
N#Cc1nc(COc2ccccc2)oc1N1CCCC1	0	0	0	0	0	-	-	-	-
CCCCCC[n+]1c(-c2ccccc2)csc1Nc1ccccc1	0	0	0	0	0	-	-	-	-
CCOC(=O)c1ccc(NC(=S)NCCc2ccc(OC)c(OC)c2)cc1	0	0	0	0	36	0	0	0	0
CCS(=O)(=O)CCSc1nc2ccccc2s1	0	0	0	0	0	-	-	-	-
Fc1ccc2[nH]c3c(NCc4ccccc4)ncnc3c2c1	0	0	0	0	38	251%	0	0	54
O=C(COC(=O)CCSc1ccccc1)NCc1ccccc1	0	0	0	0	0	-	-	-	-
Cc1ccc(Cl)c(OCC(=O)Nc2cc(S(=O)(=O)N3CCOCC3)ccc2N2CCCC2)c1	0	0	0	0	0	-	-	-	-
O=C1CSc2ccc(C(=O)NCCC3=CCCCC3)cc2N1	0	0	0	0	119	0	0	0	0
Cc1cc(N2CCN(C(=O)c3cccs3)CC2)c(F)cc1[N+](=O)[O-]	0	0	0	0	0	-	-	-	-
O=C(NC(=S)NNC(=O)c1cccs1)c1ccc(Br)o1	0	0	0	0	100	710%	0	0	137
CCCCOc1ccc(CSC(=N)N)cc1Cl	0	0	0	0	35	164%	0	0	0
O=C(CC1C(=O)NCCN1Cc1ccc(F)cc1)NCCCn1cccn1 (stereo not given)	0	0	0	0	0	-	-	-	-
COC(=O)CC1(C(=O)OC)Oc2ccc(Br)cc2C(=O)N1c1cc(Cl)c(Cl)cc1Cl (stereo not given)	0	0	0	0	0	-	-	-	-
O=S(=O)(Nc1cccc(-c2ccc3nncn3n2)c1)c1cccc(F)c1	0	0	0	0	37	177%	0	0	0
COc1ccc(NS(=O)(=O)c2c(C)cc(C)cc2C)cc1	0	0	0	0	0	-	-	-	-
COc1ccc(NC(=O)c2ccco2)cc1NC(=O)c1ccccc1[N+](=O)[O-]	0	0	0	0	0	-	-	-	-
COc1ccc(-c2csc(NC(=O)CN3C(=O)C4CCCCC4C3=O)n2)cc1OC (stereo not given)	0	0	0	0	30	0	0	0	0
CC(C)c1ccc(S(=O)(=O)/N=C2\C=C(NS(=O)(=O)c3ccccc3)C(=O)c3ccccc32)cc1	0	0	-11	0	30	0	0	0	0
Nc1nc2ccccc2cc1-c1cccs1	0	0	0	0	45	196%	0	0	0
Oc1cccc(Nc2nc(O)c(/C=C3\C=Nc4ccccc43)s2)c1	0	-	-	0	39	416%	0	0	76
Cc1ccc(OCC(=O)NNC(=S)NC(=O)C(C)(C)C)c(Br)c1	0	0	0	0	66	508%	0	0	97
CC1CCCCN1S(=O)(=O)c1ccc(C(=O)Nc2nnc(-c3ccccc3Cl)o2)cc1 (stereo not given)	0	0	0	0	41	323%	0	0	63
NC(=Nc1ccc(Cl)cc1)c1ccccc1	0	0	0	0	90	280%	0	0	55
COc1ccc(CCC(=O)Nc2ccc3c(c2)OCO3)cc1	0	0	0	0	0	-	-	-	-
SMILES	MrgX1 allo act	RGS4 inh	RGS4 pot	MrgX1 antag	MrgX1 ag	MrgX1 ag confirm	HEK293 Ca flux	HEK293 Ca counter	HEK293 Ca cntr2
C=CCNc1cccc(Br)c1	0	0	0	0	0	-	-	-	-
Cc1nc(N2CCOCC2)c2c(C)c(C(=O)Nc3ccc(F)cc3Cl)sc2n1	0	0	0	0	0	-	-	-	-
C=C(C)Cn1c(-c2ccccc2)nc2ccccc21	0	0	0	0	31	131%	0	0	0
CCCCn1c(N)c(N(CCOC)C(=O)COC(=O)COc2c(C)cccc2C)c(=O)[nH]c1=O	0	0	0	0	0	-	-	-	-
COc1ccccc1Oc1ccc(N2CC(C(=O)OCC(=O)c3ccccc3)CC2=O)cc1 (stereo not given)	0	0	0	0	0	-	-	-	-
Cc1ccc(S(=O)(=O)Nc2ccc3c(c2)nc2n3CCN(Cc3ccccc3)C2)cc1	0	0	0	0	34	0	0	0	0
COC(=O)CN1C(=O)C2(C(C#N)=C(N)Oc3n[nH]c(-c4cccs4)c32)c2ccccc21 (stereo not given)	0	0	0	0	0	-	-	-	-
O=C(CCl)N(c1ccc(Cl)cc1)c1c[nH]c2ccccc12	0	0	0	0	30	146%	0	0	0
Cc1c(Cl)c([N+](=O)[O-])nn1CCCC(=O)Nc1c(Cl)cccc1Cl	0	0	0	0	0	-	-	-	-
CCOC(=O)C1CCN(C(=O)CCCOc2ccccc2)CC1	0	0	0	0	0	-	-	-	-
O=[N+]([O-])c1cc(-c2nnc(Nc3ccccc3)c3ccccc23)ccc1N1CCOCC1	0	0	0	0	0	-	-	-	-
CN(C(=O)c1ccc(OC2CCN(CCc3ccccc3)CC2)cc1)C1CCOCC1	0	0	0	0	0	-	-	-	-
CCN(CC)c1ccc(C=C2C(=O)OC3(CCCC3)OC2=O)cc1	0	0	0	0	74	440%	0	0	110
c1ccc2c(c1)[nH]c1c(N3CCSCC3)ncnc12	0	-	-	0	32	186%	0	0	0
NC(=S)N/N=C/c1ccc2cccc(OCc3ccccc3)c2n1	0	0	0	0	0	-	-	-	-
CCOC(=O)C1(CC2CCCCO2)CCN(Cc2cc3ccccc3[nH]2)CC1 (stereo not given)	0	0	0	0	113	651%	0	0	95
CCN(CC)C(=O)C1CC(=O)OC12CCCCC2 (stereo not given)	0	0	0	0	0	-	-	-	-
O=Cc1ccccc1-c1cn(CN2C(=O)c3ccccc3C2=O)nn1	0	0	0	0	0	-	-	-	-
CSCCC(NC(=O)c1ccco1)C(=O)OC(C)C(=O)NC(=O)NC1CCCCC1 (stereo not given)	0	0	0	0	92	397%	0	0	86
COc1ccccc1Oc1ccnc2cc(Cl)ccc12	0	0	0	0	30	103%	0	0	0
CCc1noc(C)c1C(=O)Nc1ccc(F)c(F)c1F	0	0	0	0	0	-	-	-	-
Clc1ccc2[nH]c3c(N4CCC5(CC4)OCCO5)ncnc3c2c1	0	0	0	0	42	238%	0	0	50
CCOc1cc(/C=C/C(=O)c2ccc(OC)c(CN3CCOCC3)c2)cc(Br)c1O	0	0	0	0	143	675%	0	0	131
